# Most compounds without a hit are left out; they make up all but 3.7% or so of the library.
# Mdm2 ligase inh = Mdm2 E3 ligase (human) inhibition | Q00987 | cell-based MDM2 ubiquitination luciferase reporter, 2 h; 0 = plate control, 100 = twice control, blank-subtracted | signal enhancement, % at 5 µM | 0.11% of 210,000 active;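 active = signal enhancement of 30% or more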;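 also: luminescence tracks abundance of the self-degrading MDM2-luciferase fusion protein; higher signal means inhibition of MDM2 E3 ligase activity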
#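 Assay system: stable mammalian line carrying autodegrading MDM2–luciferase fusion reporter; amount: 2000 cells seeded into each well; buffer or medium: DMEM; benchmarks: plate control and blank wells; signal: luciferase luminescence; timing: 2 h compound exposure at 37 °C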
# Calpain2 inh = blocks pig calpain II enzyme activity; purified calpain II, fluorogenic peptide substrate, 30 min; inhibition, % at 16 µM; 0.37% of 220,000 active;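 active = inhibition above about 50%, limit read from the data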
# Arbovirus anti = antivirals against arbovirus infection. 0.37% of 200,000 active. arbovirus infection cell-based antiviral screen. inhibition, % at 10 µM; in the data active = inhibition above about 30%
# PKD1 inh = PKD1 (human) kinase inhibition. Q15139. PKD1 kinase fluorescence polarization assay. inhibition, % (no concentration beside the values). 0.056% of 200,000 active. AID 797; in the data active = inhibition above about 50%
# ROMK primary = modulators of human ROMK potassium channel. Tet-inducible ROMK, thallium flux fluorescence; actives lie on both sides. B-score at 10 µM. 2% of 130,000 active. P48048;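 active = signal ratio slope over the read window, or its plate-corrected B-score, at least 3 SD from the plate mean, either direction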;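 also: B-score of the F/F0 ratio slope over 7 to 12 s after thallium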
# Target sequence (P48048 whole entry, looked up): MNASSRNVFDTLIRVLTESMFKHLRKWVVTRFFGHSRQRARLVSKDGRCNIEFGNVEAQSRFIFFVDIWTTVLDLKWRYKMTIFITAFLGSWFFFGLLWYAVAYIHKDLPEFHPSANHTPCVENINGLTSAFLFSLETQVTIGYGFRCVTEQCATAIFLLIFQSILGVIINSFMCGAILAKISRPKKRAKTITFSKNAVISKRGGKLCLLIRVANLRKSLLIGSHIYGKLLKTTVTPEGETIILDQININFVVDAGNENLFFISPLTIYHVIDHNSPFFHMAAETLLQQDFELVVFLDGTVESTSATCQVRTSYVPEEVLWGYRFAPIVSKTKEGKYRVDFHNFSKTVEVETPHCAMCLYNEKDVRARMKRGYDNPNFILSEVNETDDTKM
# KCC2 mod = KCC2 (human) Cl- transport modulation; AID 1456; B-score of Tl+ flux slope (higher = more flux/activation; lower = inhibition) at 10 µM; 2.2% of 190,000 active; Q9H2X9; KCC2 cells, thallium flux FluoZin-2 fluorescence;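 active = thallium flux slope and its plate-corrected score both differing from the plate sample mean at a set confidence after two filtering rounds, in either direction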;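 also: slope of fluorescence scaled to starting intensity during 10 to 20 s after thallium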
# * hit, by the source's call; i = inactive; x = not tested or not shown.
SMILES,Mdm2 ligase inh,Calpain2 inh,Arbovirus anti,PKD1 inh,ROMK primary,KCC2 mod
Cn1ccnc1Sc1ccc(C(N)=O)cc1[N+](=O)[O-],-5.0,-26.5,5.1,-4.5,0.0164,1.12
Cc1c(=O)n(OCc2ccccc2F)c2ccccc2[n+]1[O-],-14.1,73.4*,-0.6,-10.3,x,x
CCCNS(=O)(=O)c1ccc(CCC(=O)Nc2cc(Cl)ccc2Oc2ccccc2)cc1,-0.3,7.8,-1.5,1.2,x,-2.23
Cc1onc(-c2c(F)cccc2Cl)c1C(=O)OCC(=O)NC1CC1,-3.8,28.6,15.0,2.4,0.0104,-0.213
CCN(CC)CCCNC(=O)Cn1ccc2ccccc2c1=O,-3.1,-16.5,1.6,6.0,-0.784,-0.0865
COc1ccc(Nc2nc(C(=O)N3CCc4ccccc4C3)cs2)cc1,33.1*,-2.8,-0.5,1.5,x,-0.971
C=CCNC(=S)Nc1nc2c(cc1C(=O)OCC)CCCC2,-10.6,-0.5,16.4,1.6,0.568,63.1*
CC1CCCCC1NC(=O)CN(C)S(=O)(=O)c1cccc2cccnc12 (stereo unspecified),-3.2,-5.7,x,x,0.00959,2.03
O=C(Cn1c(=O)[nH]c2ccsc2c1=O)NC1CCCCCC1,-4.9,4.3,2.7,-2.9,-0.576,-4.69*
COc1cccc(C(=O)Nc2nc(-c3ccc4c(c3)OCO4)cs2)c1,-32.3,-12.2,42.2*,-3.8,x,x
CCc1ccc(/C=C2/C(=O)N(c3ccccc3)C(=S)N2CC(=O)OC)s1,-12.7,27.5,-4.3,-4.0,x,0.99
CCOC(=O)Cn1c(=NC(=O)c2nc3ccccc3s2)sc2cc(S(N)(=O)=O)ccc21,-4.6,-277.4,1.4,1.0,0.157,0.457
COc1cccc(C2=CC(c3ccccc3)n3nnnc3N2)c1 (stereo unspecified),-16.7,62.6*,3.1,10.7,1.25,-1.48
COC(=O)c1sccc1NC(=S)Nc1ccc(OC)cc1,-9.5,27.6,11.5,-8.4,-0.345,1.11
Cc1cccc(CSCc2ccc(C(=O)NC3CCCC3)o2)c1,-11.8,25.9,2.6,12.1,-0.148,-2.69
CCOc1ccc(-c2cc3nc(C4CCN(C(=O)OC(C)(C)C)CC4)c(C(=O)O)cn3n2)cc1,-9.8,-86.6,49.5*,-6.0,x,-0.365
O=C(NNC(=O)c1sccc1-n1cccc1)c1cccc(Cl)c1,0.5,-23.8,-3.3,-2.9,x,12.1*
Cc1ccc(SCCNC(=S)Nc2cc(C)cc(C)c2)cc1,-15.1,51.8*,-31.7,2.7,-0.138,x
CCOC(=O)c1cc2c(N)c(C(=O)c3ccc(Br)cc3)sc2[nH]c1=O,3.4,-11.8,32.3*,-2.6,0.25,-1.02
O=C(Nc1nnc(-c2ccccc2SCc2ccccc2F)s1)Nc1ccccc1F,-2.7,50.8*,-21.5,0.3,0.515,0.682
Cc1ccccc1C(=O)NNC(=S)NC(=O)COc1ccccc1,-17.3,8.7,-24.9,-7.9,1.82,19.5*
Cc1ccc(C2=Nc3ccc(Br)cc3C(c3ccncc3)=NN2)cc1,-4.7,-1.9,8.8,-6.4,0.0391,-1.34
CCn1c(=O)c2cc(C(=O)N(C)c3ccc(OC)cc3OC)sc2c2ccccc21,-14.9,-3.2,x,x,x,-2.13
COc1ccc(-n2c(=S)[nH]c3ccccc32)cc1,-18.4,28.0,-3.3,-1.4,0.358,22.5*
Cc1cccc(NC(=S)NNC(=O)c2csc3c2CCCC3)c1,-15.5,19.0,-22.0,-10.3,-1.03,20.8*
SMILES,Mdm2 ligase inh,Calpain2 inh,Arbovirus anti,PKD1 inh,ROMK primary,KCC2 mod
CCCC(=O)Nc1ccccc1-c1nnc(SCC)[nH]c1=O,-8.1,-8.2,x,x,-0.944,-1.14
CCCCCCCCCCn1c2c(c(=N)c3c1CCC3)CCC2,-10.9,54.3*,-26.0,12.2,x,0.591
COc1ccccc1-n1c(SCC(=O)N2CCCC2)nc2cccnc21,-14.5,-16.1,4.5,2.0,-0.361,-0.0535
CCN(/N=C/C=C/c1ccccc1)c1cc(=O)n(C)c(=O)[nH]1,-7.4,52.1*,-47.9,-3.0,0.381,-0.0832
CCNC(=O)CN(c1ccc(CC)cc1)S(C)(=O)=O,-5.9,-14.8,46.2*,-8.4,-0.32,0.373
CC(=O)Nc1ccc2nc(CN3CCN(Cc4ccc(F)cc4)C(CCO)C3)ccc2c1 (stereo unspecified),-9.1,-37.0,2.7,-10.9,0.0532,x
NS(=O)(=O)c1ccc(Cl)cc1[N+](=O)[O-],-9.0,2.9,x,x,x,0.928
Cc1onc(-c2c(Cl)cccc2Cl)c1-c1nc2cc(Cl)ccc2c(=O)o1,-7.5,-10.5,x,x,x,-0.869
CCn1c(SCC(=O)Nc2ccc(C(C)=O)cc2)nc2nc3c(cc2c1=O)CCCC3,-6.1,-26.6,-4.8,8.0,x,x
CCC(C)/C=C/C1=CC2=C(Cl)C(=O)C3(C)OC(=O)C(C(=O)C(C)C(C)O)C3C2=CO1 (stereo unspecified),-9.9,-50.5,1.4,17.4,x,0.0557
COc1cc(Cl)c(C)cc1NC(=O)COc1ccccc1[N+](=O)[O-],0.3,-13.7,-1.3,-2.5,0.579,-0.344
CN(C)c1ccc(/C=N\NC(=S)SCN2C(=O)C3CCC(C)(C2=O)C3(C)C)cc1 (stereo unspecified),x,-56.6,-15.6,6.1,-0.479,6.39*
CCOC(=O)c1c(NS(=O)(=O)Cc2ccccc2)sc2c1CCCC2,5.3,-117.0,17.1,3.0,3.58*,144*
O=c1oc(-c2ccccc2)nc2sc3c(c12)CCC3,-6.1,-32.6,16.1,-1.1,-0.0101,0.0135
COc1cc2c3nnc(-c4ccccc4)c-3cn(Cc3ccccc3F)c2cc1OC,-16.3,-94.2,-7.0,-11.2,-6.76*,-1.26
COc1ccccc1NC(=O)COC(=O)c1cnc(C)cn1,-10.7,-16.0,3.4,-1.9,-1.02,-0.467
O=C(c1ccccc1)c1ccc(Oc2ncccn2)cc1,-7.6,13.9,-4.5,-3.6,x,1.32
CCC(C(=O)NC(C)CCc1ccccc1)n1nc(C)n2c(cc3occc32)c1=O (stereo unspecified),-0.7,-15.0,-9.6,-12.7,x,-5.51*
O=[N+]([O-])c1ccc(NCCNCCOc2nonc2-c2ccccc2)c([N+](=O)[O-])c1,-13.3,39.0,30.4*,-7.4,0.0815,0.16
O=C1NC(=S)S/C1=C\c1ccc(SCc2ccco2)o1,-3.8,52.1*,18.2,-5.5,-2.8*,119*
CC1=CC(=O)c2c(O)ccc(O)c2C1=O,-26.7,46.7,-4.0,-3.9,x,-5.07*
CC(C)/C(=N\NC(=O)Nc1ccccc1)c1ccccc1,-5.7,17.7,24.1,-3.1,x,0.0129
Cc1ccc(NC(=S)NC(=O)c2sc3ccccc3c2Cl)c(C(=O)O)c1,-17.9,-37.5,13.7,-3.6,4.55*,60.2*
CSC1=NSC2=NC(=O)/C(=C/c3coc4ccc(O)cc4c3=O)C(=N)N12,-9.4,-24.8,-13.1,-8.8,x,i
Cc1ccc(S(=O)(=O)CC(=O)c2ccc3c(c2)OCCO3)cc1,-20.4,8.5,x,x,x,0.579

# Compound activity deposited in PubChem BioAssay by several laboratories.
